Experimental data of several laboratories.
Lines come from different studies, so protocols differ.
Target: Vasopressin V1a receptor (AVPR1A, Homo sapiens, UniProt P37288)

SMILES | test | setting | endpoint | value
CN(CCN1CCC(OC(=O)Nc2ccccc2-c2ccccc2)CC1)C(=O)c1ccc(CN2CCC(C(N)=O)CC2)cc1 | ligand displacement, radioligand | 1 µM | inhibition | 5%
Nc1ncc(-c2nc(N3CCOCC3)nc(N3CCOCC3)n2)c(C(F)F)n1 | cell-free assay, radioligand | 10 µM | remaining signal | 104%
COc1ccc(S(=O)(=O)N2CCCCC2)cc1C | ligand displacement, radioligand | 10 µM | inhibition | < 30%
COCc1c(-c2cc3cc(C)cc(OC)c3s2)c2c(N)ncnn2c1CN1CCNC(=O)C1 | ligand displacement, radioligand | 10 µM | inhibition | -11%
Clc1ccc2c(C3CCN(CCc4c[nH]c5ccccc45)CC3)c[nH]c2c1 | ligand displacement, radioligand | 10 µM | inhibition | 2%
C[C@H](C(=O)N[C@H]1COc2ccccc2[C@@H]1S(C)(=O)=O)c1ccc(F)cc1 | cell-free assay | 10 µM | inhibition | -23%
CCN(CC)CCCC[C@H](NC(=O)[C@H](CC(C)C)NC(=O)[C@H](C)NC(=O)[C@H](Cc1ccccc1)NC(=O)c1ccc(C(C)(C)C)cc1)C(=O)N[C@@H](CO)C(=O)OC | ligand displacement, radioligand | 10 µM | remaining binding | 14.6%
O=C(Nc1cccnn1)N1CCN([C@@H]2CCOc3cc(C(F)(F)F)ccc32)CC1 | ligand displacement | 20 µM | inhibition | 5%
c1ccc(C(NCCNC(c2ccccc2)c2ccccc2)c2ccccc2)cc1 | cell-free assay | 10 µM | inhibition | -1%
